Test results taken from ChEMBL document CHEMBL1629690, “Development of hexadecyloxypropyl tenofovir (CMX157) for treatment of infection caused by wild-type and nucleoside/nucleotide-resistant HIV” (Antimicrob Agents Chemother, 2010).

Experiments:
[1] = test system: Human immunodeficiency virus 1; assay: Antiviral activity against HIV1 subtype A isolate 92UG029 infected in human MDM […] by MTS assay; assay type: functional, organism-based; conditions: Human immunodeficiency virus 1, isolate 92UG029
[2] = test system: Human immunodeficiency virus 2; assay: Antiviral activity against HIV2 isolate CDC310342 infected in human PBMC after 48 to 72 hrs by MTS assay; assay type: functional, organism-based; conditions: Human immunodeficiency virus 2, isolate CDC310342
How it was run: (§1)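 Fresh donor PBMCs, HIV- and HBV-seronegative, were stimulated with 4 μg/ml PHA for 48 to 72 h and kept on 20 U/ml rhIL-2. Cells pooled from at least two donors were seeded at 5 × 10^4 per well and infected at MOI ~0.1. Nine compound concentrations were run in triplicate wells for 7 days.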

[3] = test system: Human immunodeficiency virus 1; assay: Antiviral activity against HIV1 subtype E isolate CMU08 infected in human PBMC after 48 to 72 hrs by MTS assay; assay type: functional, organism-based; conditions: Human immunodeficiency virus 1, isolate CMU08; how it was run: as §1
[4] = test system: Human immunodeficiency virus 1; assay: Antiviral activity against HIV1 subtype A isolate 92UG029 infected in human PBMC after 48 to 72 hrs by MTS assay; assay type: functional, organism-based; conditions: Human immunodeficiency virus 1, isolate 92UG029; how it was run: as §1
[5] = test system: Human immunodeficiency virus 1; assay: Antiviral activity against HIV1 subtype A isolate 92UG037 infected in human PBMC after 48 to 72 hrs by MTS assay; assay type: functional, organism-based; conditions: Human immunodeficiency virus 1, isolate 92UG037; how it was run: as §1
[6] = test system: Human immunodeficiency virus 1; assay: Antiviral activity against HIV1 subtype F isolate 93BR020 infected in human PBMC after 48 to 72 hrs by MTS assay; assay type: functional, organism-based; conditions: Human immunodeficiency virus 1, isolate 93BR020; how it was run: as §1
[7] = test system: Human immunodeficiency virus 1; assay: Antiviral activity against HIV1 subtype A isolate 92RW009 infected in human PBMC after 48 to 72 hrs by MTS assay; assay type: functional, organism-based; conditions: Human immunodeficiency virus 1, isolate 92RW009; how it was run: as §1
[8] = test system: Human immunodeficiency virus 1; assay: Antiviral activity against HIV1 subtype F isolate 93BR029 infected in human PBMC after 48 to 72 hrs by MTS assay; assay type: functional, organism-based; conditions: Human immunodeficiency virus 1, isolate 93BR029; how it was run: as §1
[9] = test system: Human immunodeficiency virus 1; assay: Antiviral activity against HIV1 subtype D isolate 92UG024 infected in human PBMC after 48 to 72 hrs by MTS assay; assay type: functional, organism-based; conditions: Human immunodeficiency virus 1, isolate 92UG024; how it was run: as §1
[10] = test system: Human immunodeficiency virus 1; assay: Antiviral activity against HIV1 subtype A isolate 92UG037 infected in human MDM […] by MTS assay; assay type: functional, organism-based; conditions: Human immunodeficiency virus 1, isolate 92UG037
HepG2 = assay: Cytotoxicity against human HepG2 cells after 24 hrs by XTT assay; assay type: cell-based; conditions: hepg2, 24 h
How it was run: (§2)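 Six-concentration growth-inhibition test: 10 to 0.032 μM for the prodrug and TDF, up to 100 μM for TFV, with Triton X-100 run in parallel. Cell lines were split 1:2 the day before and seeded at 5 × 10^3 to 2 × 10^4 cells/well, with adherent lines left overnight. Dendritic cells were derived with GM-CSF/IL-4 for 7 days, then LPS 10 ng/ml for 2 days. Viability was read by XTT.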

PBMC [11] = assay: Cellular uptake in PHA/IL-2-stimulated human PBMC at 0.1 uM assessed as TFV-monophosphate after 24 hrs by MS/MS analysis; assay type: ADME, cell-based; conditions: BLD = below limit of detection
How it was run: (§3)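 PHA/IL-2-stimulated PBMCs at 2 × 10^6 cells/ml (5 × 10^7 per flask) were exposed for 24 h at 37°C. Cells were washed three times in cold 0.9% NaCl and counted by trypan blue. Aliquots of 1 × 10^7 cells were pelleted. TFV, TFV-MP and TFV-PP were separated by ion-pairing reverse-phase gradient LC and detected by positive electrospray. Results are given as pmol/10^6 cells.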

PBMC [12] = assay: Cellular uptake in PHA/IL-2-stimulated human PBMC at 10 uM assessed as TFV-monophosphate after 24 hrs by MS/MS analysis; assay type: ADME, cell-based
How it was run: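 PHA-stimulated (4 μg/ml PHA, 48 to 72 h; 20 U/ml rhIL-2) human PBMCs at 2 × 10^6 cells/ml in RPMI 1640 with 15% FBS, given tenofovir or prodrug (final 0.01 to 10 μM) for 24 h at 37°C. Cells washed three times in cold 0.9% NaCl, counted, and 1 × 10^7 cell aliquots pelleted. TFV, TFV-MP and TFV-PP were separated by ion-pairing reverse-phase LC and detected by positive-ion electrospray MS. Output is pmol per 10^6 cells.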

[13] = test system: Human immunodeficiency virus 1; assay: Antiviral activity against HIV1 isolate JR-CSF infected in human PBMC after 48 to 72 hrs by MTS assay in presence of 20% human serum; assay type: functional; conditions: Human immunodeficiency virus 1, JRCSF ISOLATE
How it was run: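 This is the PHA/IL-2 PBMC assay run with JR-CSF preincubated with 8 × 10^6 pooled cells for 1 h at 37°C. Cells were then spinoculated at 200 × g for 1 h and held 2 h more. Infected cells (2.5 × 10^4) were added, without virus washout, to wells holding uninfected PBMCs and compound. Medium had 15% FBS, plus 0, 10, 15, 20 or 30% human serum.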

[14] = test system: Human immunodeficiency virus 1; assay: Antiviral activity against HIV1 subtype B isolate Ba-L infected in human PBMC after 48 to 72 hrs by MTS assay; assay type: functional, organism-based; conditions: Human immunodeficiency virus 1, isolate Ba-L; how it was run: as §1
PBMC [15] = assay: Cellular uptake in human PBMC at 1 uM assessed as TFV-monophosphate level after 24 hrs by MS/MS analysis; assay type: ADME, cell-based
How it was run: (§4)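 Human PBMCs, unstimulated or PHA/IL-2-stimulated, at 2 × 10^6 cells/ml in RPMI 1640 with 15% FBS, exposed 24 h at 37°C to final 0.01, 0.1, 1.0 or 10 μM of the prodrug, or 1.0 or 10 μM tenofovir. After cold saline washes the cells were counted and 1 × 10^7-cell pellets made. TFV, TFV-MP and TFV-PP were measured by ion-pairing LC with positive-ion electrospray MS as pmol/10^6 cells.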

PBMC [16] = assay: Cellular uptake in human PBMC at 0.1 uM assessed as TFV-diphosphate after 24 hrs by MS/MS analysis; assay type: ADME, cell-based; how it was run: as §4
PBMC [17] = assay: Cellular uptake in human PBMC at 10 uM assessed as TFV-diphosphate after 24 hrs by MS/MS analysis; assay type: ADME, cell-based; how it was run: as §4
PBMC [18] = assay: Cellular uptake in PHA/IL-2-stimulated human PBMC at 0.1 uM assessed as TFV level after 24 hrs by MS/MS analysis; assay type: ADME, cell-based; conditions: BLD = below limit of detection; how it was run: as §3
PBMC [19] = assay: Cellular uptake in human PBMC at 0.1 uM assessed as TFV level after 24 hrs by MS/MS analysis; assay type: ADME, cell-based; how it was run: as §4
PBMC [20] = assay: Cellular uptake in PHA/IL-2-stimulated human PBMC at 0.01 uM assessed as TFV level after 24 hrs by MS/MS analysis; assay type: ADME, cell-based; conditions: BLD = below limit of detection; how it was run: as §3
[21] = test system: Human immunodeficiency virus 1; assay: Antiviral activity against HIV1 subtype C isolate 93MW959 infected in human PBMC after 48 to 72 hrs by MTS assay; assay type: functional, organism-based; conditions: Human immunodeficiency virus 1, isolate 93MW959; how it was run: as §1
HeLa = assay: Cytotoxicity against human HeLa cells after 24 hrs by XTT assay; assay type: cell-based; how it was run: as §2
PBMC [22] = assay: Cellular uptake in human PBMC at 1 uM assessed as TFV-diphosphate level after 24 hrs by MS/MS analysis; assay type: ADME, cell-based; how it was run: as §4
PBMC [23] = assay: Cellular uptake in PHA/IL-2-stimulated human PBMC at 0.01 uM assessed as TFV-monophosphate after 24 hrs by MS/MS analysis; assay type: ADME, cell-based; conditions: BLD = below limit of detection; how it was run: as §3
[24] = test system: Human immunodeficiency virus 1; assay: Antiviral activity against HIV1 subtype B isolate ADA infected in human PBMC after 48 to 72 hrs by MTS assay; assay type: functional, organism-based; conditions: Human immunodeficiency virus 1, isolate ADA; how it was run: as §1

Compound | EC50 [1] | EC50 [2] | EC50 [3] | EC50 [4] | EC50 [5] | EC50 [6] | EC50 [7] | EC50 [8] | EC50 [9] | EC50 [10] | Activity (HepG2) | Drug uptake (PBMC [17]) | Activity (HeLa) | Drug uptake (PBMC [22]) | also measured
Cc1cn([C@H]2C[C@H](N=[N+]=[N-])[C@@H](CO)O2)c(=O)[nH]c1=O [ZIDOVUDINE] | 1.2 nM | 9.3 nM | 5.5 nM | 14 nM | 14 nM | 9.6 nM | 14 nM | 9.6 nM | 6.3 nM | 1.3 nM |  |  |  |  | 
CCCCCCCCCCCCCCCCOCCCOP(=O)(O)CO[C@H](C)Cn1cnc2c(N)ncnc21 [TENOFOVIR EXALIDEX] | 1.3 nM | 3.5 nM | 2.3 nM | 3.3 nM | 3.3 nM | 2.7 nM | 3.3 nM | 2.7 nM | 2.1 nM | 1.3 nM | Non-toxic | 1.1 pmol/10^6 cells | Non-toxic | 0.22 pmol/10^6 cells | Drug uptake (PBMC [11]): BLD; Drug uptake (PBMC [12]): 0.9 pmol/10^6 cells; EC50 [13]: 11 nM; EC50 [14]: 1.5 nM; Drug uptake (PBMC [15]): 0.05 pmol/10^6 cells; Drug uptake (PBMC [16]): 0.07 pmol/10^6 cells; Drug uptake (PBMC [18]): BLD; Drug uptake (PBMC [19]): 0.05 pmol/10^6 cells; Drug uptake (PBMC [20]): BLD; EC50 [21]: 2.8 nM; Drug uptake (PBMC [23]): BLD; EC50 [24]: 1.5 nM
C[C@H](Cn1cnc2c(N)ncnc21)OCP(=O)(O)O [TENOFOVIR ANHYDROUS] |  |  |  |  |  |  |  |  |  |  | Non-toxic | 0.15 pmol/10^6 cells | Non-toxic | 0.05 pmol/10^6 cells | Drug uptake (PBMC [12]; BLD = below limit of detection): BLD; Drug uptake (PBMC [15]; BLD = below limit of detection): BLD
